Source: PubChem BioAssay (several laboratories)
Only some compounds are listed: those with a hit (about 1.2% of all), similar ones and a draw of the others.
LANA-H2B inh = blocks KSHV LANA binding to histone H2A/H2B; inhibition, % (concentration not given with the values); Q9QR71; cell-free LANA-H2A/H2B peptide, fluorescence polarization; 0.6% of 320,000 active; AID 2629; in the data active = inhibition mostly above about 10%, no sharp cut-off; inactive = mostly below about 6.7%
Yeast superoxide = caloric restriction mimetics inhibiting age-related superoxide in yeast; superoxide response (% of plate mean), % at 10 µM; S. cerevisiae aged cells, superoxide DHE fluorescence; stronger effect = lower value; 0.18% of 330,000 active;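 active = superoxide response under a set limit, about three screen SD below normal, cut at about 65% in these data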;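 also: yeast aged for seven days with compound at 30 °C before DHE staining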
proCasp7 act = counter-screen: procaspase-7 (human) activation | P55210 | recombinant procaspase-7, Ac-DEVD-pNA absorbance 405 nm; D23A/D198A/D206A triple mutant, cannot self-cleave; scale: DMSO 0, 5 µM enzyme 100 | activation, % at 8.5 µM | 0.093% of 330,000 active | AID 463210;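 active = percent activation above the screen-wide mean plus 3 SD, cut at about 25% in these data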
Target sequence (P55210 whole entry D23A/D198A/D206A): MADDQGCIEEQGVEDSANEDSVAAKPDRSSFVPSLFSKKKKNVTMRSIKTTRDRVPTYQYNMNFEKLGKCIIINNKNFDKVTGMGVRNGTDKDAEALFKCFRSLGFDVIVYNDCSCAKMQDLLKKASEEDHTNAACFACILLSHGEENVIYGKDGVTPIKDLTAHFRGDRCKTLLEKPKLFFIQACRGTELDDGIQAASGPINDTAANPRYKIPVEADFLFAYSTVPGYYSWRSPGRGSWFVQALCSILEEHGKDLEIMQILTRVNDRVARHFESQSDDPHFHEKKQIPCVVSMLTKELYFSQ
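Replicates: singlicate. Assay system: Procaspase-7 triple mutant (PC-7 D3A). Signal: 405 nm absorbance of p-nitroaniline. Times: 1 h preincubation, 2 h reaction. Buffer or medium: Zinc-free HEPES pH 7.4 with 300 mM NaCl, 0.01% Triton X-100. Also added: DEVD-pNA substrate. Benchmarks: DMSO wells as 0%, DMSO with 5 µM added PC-7 as 100%.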
proCasp3 act = activates human procaspase-3. P42574. recombinant procaspase-3 D3A, Ac-DEVD-pNA absorbance 405 nm. activation, % at 8.5 µM. 0.11% of 330,000 active;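 active = activation above the mean of all tested compounds plus 3 SD, cut at about 21% in these data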
Target sequence (P42574 whole entry D9A/D28A/D175A): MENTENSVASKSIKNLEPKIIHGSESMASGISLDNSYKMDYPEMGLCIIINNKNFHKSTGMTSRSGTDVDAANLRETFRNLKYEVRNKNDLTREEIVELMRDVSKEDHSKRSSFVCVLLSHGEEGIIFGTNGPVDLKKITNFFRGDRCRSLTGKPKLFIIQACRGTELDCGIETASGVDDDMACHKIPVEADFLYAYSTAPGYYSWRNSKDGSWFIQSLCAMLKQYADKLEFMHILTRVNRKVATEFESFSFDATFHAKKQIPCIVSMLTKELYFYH
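Assay system: Autoprocessing-dead procaspase-3 D3A mutant enzyme; also added: Ac-DEVD-pNA; doses: one concentration, 8.5 µM nominal, 0.8% DMSO; times: 1 h compound preincubation, 2 h substrate hydrolysis at 25 °C; technique: 405 nm absorbance of p-nitroaniline, reads at 0 and 120 min; measure: % activation between DMSO and enzyme-spiked controls; repeats: single replicate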
ASAP1 GAP inh = ASAP1 ArfGAP inhibition; ASAP1-stimulated ARF1 GTP hydrolysis, GDP FP detection; inhibition, % at 16.5 µM; 0.19% of 360,000 active; Q9ULH1; AID 624377; in the data active = inhibition above about 25%
ARFGAP1 inh = inhibits rat ARF GTPase activating protein 1 | Q62848 | AID 651572 | 0.26% of 360,000 active | inhibition, % at 16.5 µM | Arfgap1-stimulated ARF1 GTP hydrolysis, GDP FP detection;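 active = inhibition above a per-plate limit, mean inhibition of low control wells plus 3 SD, cut at about 25% in these data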
Target sequence (Q62848 1-136 limits assumed): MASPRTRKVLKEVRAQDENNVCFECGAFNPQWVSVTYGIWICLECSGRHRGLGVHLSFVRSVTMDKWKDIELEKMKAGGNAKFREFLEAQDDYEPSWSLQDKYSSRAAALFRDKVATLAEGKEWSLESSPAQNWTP
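Material: rat Arfgap1 GAP domain (His6, aa 1-136), purified enzyme. Also added: human ARF1(Δ1-17)-GTP substrate. Compound dosing: 16.5 µM single point, 1.26% DMSO. Timing: enzyme reaction 120 min at 25 °C after 20 min preincubation. Signal: GDP detection by fluorescence polarization. Read-out basis: percent inhibition of GAP-stimulated GDP formation, scaled between DMSO and no-Arfgap1 medians.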
ASAP1 inh confirm = confirmation of human ASAP1 inhibitors; shares compounds with ASAP1 GAP inh; ASAP1-stimulated Arf1 GTPase, GDP fluorescence polarization; inhibition, % at 16.5 µM; 37% of 620 active;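 active = mean inhibition over triplicates exceeds the hit threshold derived for the earlier primary screening run, cut at about 25% in these data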
ARFGAP1 confirm = rat ARFGAP1 inhibition, confirmed; ARFGAP1-stimulated ARF1 GTP hydrolysis, GDP tracer FP; shares compounds with ARFGAP1 inh; inhibition, % at 16.5 µM; 30% of 890 active;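 active = average inhibition over triplicates above the hit cutoff set in the earlier primary screen, cut at about 25% in these data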
A number is an active result; n = inactive; x = not tested or not shown; + = active, no number.

SMILES	LANA-H2B inh	Yeast superoxide	proCasp7 act	proCasp3 act	ASAP1 GAP inh	ARFGAP1 inh	ASAP1 inh confirm	ARFGAP1 confirm
COc1ccc(/C=N\NC(=O)c2ccc([N+](=O)[O-])cc2)cc1COc1c(F)c(F)cc(F)c1F	n	n	x	x	51.7	81.6	58.4	98.8
COc1ccc(Cl)cc1C(=O)Nc1cccc(-c2ccc3nncn3n2)c1	n	n	n	n	191.3	+	196.0	+
Cc1ccc2nc(SCC(=O)N3CCC(Cc4ccccc4)CC3)nc(=O)n2c1	x	n	n	n	26.2	59.1	40.6	68.0
Cc1nnc(NC(=O)c2nn(CC(C)C)c(=O)c3ccccc23)s1	n	n	n	n	n	n	x	x
Cc1c(-c2cccs2)[n+](=O)c2c(n1[O-])CCCCC2	n	n	n	n	n	n	x	x
COc1ccc(Oc2ccccc2C=O)cc1	n	n	n	n	n	n	x	x
C/C(=N\NC(=O)c1cc(-c2cccc([N+](=O)[O-])c2)n[nH]1)c1ccccc1O	n	n	n	n	136.0	54.2	149.6	151.7
COC(=O)CSc1nnc2n(-c3ccc(OC)cc3)c(=O)c3c4c(sc3n12)CCCCC4	n	n	n	n	39.0	62.1	42.1	74.6
COc1cccc(NC(=O)Cn2nnc(C(=O)Nc3cc(Cl)ccc3OC)c2N)c1	n	n	n	n	76.8	137.8	109.2	198.8
CCN1C[C@@H]2[C@@H]3C(=O)N(C)C(=O)[C@@H]3[C@](C)(C1=O)N2C(=O)c1ccc(C(C)(C)C)cc1	x	x	x	x	n	n	x	x
CC(=O)C1=C(O)C(=O)N(c2ccc(O)cc2)C1c1ccccc1Cl (stereo not drawn)	n	n	n	n	n	n	x	x
Cn1nnc2cc(NC(=O)Nc3cccc(C(F)(F)F)c3)ccc21	n	n	n	n	n	n	x	x
O=C(CSc1ccc(-c2ccc3c(c2)OCO3)nn1)Nc1nccs1	n	n	n	n	132.1	46.5	74.8	134.5
Cc1noc(C)c1COC(=O)c1ccccc1NC(=O)c1ccco1	n	n	n	n	n	n	x	x
Nc1nc(SCc2ccc(Cl)cc2Cl)nc2nc3c(cc12)CCCC3	n	n	n	n	30.8	47.0	69.2	67.7
c1c[nH]c(CN2CCN(Cc3ncc[nH]3)CC2)n1	x	x	x	x	n	n	x	x
CC(=O)Nc1ccc(Nc2nc(-c3cc4ccccc4oc3=O)cs2)cc1	n	n	x	x	n	n	x	x
COc1nnc(-c2ccc(C)c(S(=O)(=O)NCC3CCCO3)c2)c2ccccc12 (stereo not drawn)	n	n	n	n	n	n	x	x
N#CC1C(=O)Nc2cccnc21 (stereo not drawn)	x	x	x	x	30.2	28.5	n	n
CCN(CC)c1ccc(C(=C2C=CC(=[N+](CC)CC)C=C2)c2ccc(S(=O)(=O)O)cc2S(=O)(=O)[O-])cc1	x	x	x	x	118.8	120.9	118.3	131.9
Cc1cc2cc(CNC(=O)Nc3ccc(Cl)c(Cl)c3)ccc2n1C	n	n	n	n	42.0	73.7	n	n
CC(=O)C(Cc1ccccc1)NC(=O)COC(=O)CCN1C(=O)C2CC=CCC2C1=O (stereo not drawn)	n	n	n	n	n	n	x	x
CCCCCCC12C(=Cc3cc(C)ccc31)c1ccccc1C(CC(=O)NCc1ccccc1)N2C(=O)OC (stereo not drawn)	x	x	x	x	n	n	x	x
Cn1c(=O)c2c(-c3ccccc3)n(-c3cc([N+](=O)[O-])ccc3O)cc2n(C)c1=O	x	x	x	x	n	n	x	x
COCCCNC(=O)[C@@H](Cc1ccccc1)NC(=O)[C@H]1O[C@@H](n2ccc(=O)[nH]c2=O)[C@H](O)[C@@H]1O	x	x	x	x	n	n	x	x
SMILES	LANA-H2B inh	Yeast superoxide	proCasp7 act	proCasp3 act	ASAP1 GAP inh	ARFGAP1 inh	ASAP1 inh confirm	ARFGAP1 confirm
CCN(CC)S(=O)(=O)c1ccc(Cl)c(C(=O)Nc2cc(C)nn2-c2ccccc2C(F)(F)F)c1	n	n	n	n	x	x	x	x
COc1ccccc1-c1csc(-n2ncc(C#N)c2N)n1	n	n	n	n	41.1	39.3	66.5	110.9
COC(=O)[C@]12C[C@H](CC(=O)NCc3cccc4ccccc34)C(=O)N(Cc3ccccc3)C1=C[C@H](C(C)C)O[C@@H]2C1CC1	x	x	x	x	n	n	x	x
O=C(Nc1ccccc1C(=O)Nc1ccccc1)c1ccccc1F	n	n	n	n	n	n	x	x
COc1ccc(NC(=O)c2cccc3c(-c4cccnc4)coc23)cc1	x	x	x	x	32.5	26.1	n	n
O=C(NC1CC1)c1sc2ccccc2c1Cl	n	n	n	n	n	n	x	x
CCN(C[C@H]1N[C@@](Cc2ccccc2)(C(=O)OC)[C@H]2C(=O)N(C)C(=O)[C@@H]12)S(=O)(=O)c1ccc(OC(F)(F)F)cc1	n	n	n	n	n	n	x	x
CN(CC(=O)Nc1cccc(F)c1)C(=O)CN1C(=O)C2CC=CCC2C1=O (stereo not drawn)	x	n	n	n	n	n	x	x
COC(=O)c1ccc(C(=S)NCC2(N(C)C)CCCCC2)cc1	n	n	n	n	n	n	x	x
O=C(COC(=O)c1cncc(Br)c1)NCc1ccccc1	n	n	n	n	n	n	x	x
CCC(/C=C1\Sc2ccc(OC)cc2N1CCO)=C\c1sc2ccc(OC)cc2[n+]1CCO	n	n	n	n	31.9	41.8	35.2	25.1
CN1CCc2c(sc(/N=C/c3c[nH]c4ccccc34)c2C(N)=O)C1	n	n	n	n	n	n	x	x
Cc1cc(-c2ccc(Cl)cc2)n2nc(C)cc2n1	n	n	n	n	n	n	x	x
COCC(=O)NCc1ccc2c(c1)cc(C)n2C	n	n	n	n	n	n	x	x
COc1ccc2nc(Nc3nc(CSc4ccc(C)cc4)cc(=O)[nH]3)nc(C)c2c1	n	n	n	n	n	n	x	x
O=C(O)c1ccc(Nc2nc(-c3cc4ccccc4oc3=O)cs2)cc1O	x	x	x	x	25.2	26.7	33.1	44.8
N#Cc1c(NC(=O)c2ccc(Br)o2)n(-c2ccccc2)c2nc3ccccc3nc12	n	n	n	n	41.5	27.4	n	n
O=C(Nc1ccc2oc(-c3cccnc3)nc2c1)c1ccc2c(c1)OCCO2	n	n	n	n	26.8	42.0	38.3	114.3
COc1ccc(N2CCN(C(=S)NCc3ccccc3)CC2)cc1	n	n	n	n	37.4	38.3	n	n
O=c1c(Cl)c(N/N=C/c2ccc(Br)cc2)cnn1-c1ccccc1	n	n	n	n	42.2	43.7	32.5	64.6
Cn1c(=O)n(CCOc2ccc(Cl)cc2Cl)c2ccccc21	n	n	n	n	40.1	30.3	47.5	43.8
COc1cc2oc(-c3ccc(O)cc3)cc(=O)c2c(OC)c1O	n	x	x	x	n	n	x	x
CC(=O)c1ccc(-c2cnc3c(NC=O)cc(-c4ccc(N5CCN(C)CC5)cc4)cn23)cc1	x	x	x	x	81.3	62.6	154.6	139.4
CC(=O)Nc1cc(-c2ccc(N3CCN(C)CC3)cc2)cn2c(-c3cccc(C(C)=O)c3)cnc12	x	x	x	x	53.6	37.5	94.6	81.8
